# Measured values as given in ChEMBL document CHEMBL3526041, “Absorption, metabolism and excretion of [(14)C]mirabegron (YM178), a potent and selective β(3)-adrenoceptor agonist, after oral administration to healthy male volunteers” (Drug Metab Dispos, 2012).
# Tests used:
# [1] = system: Homo sapiens; assay: Toxicity in healthy human assessed as changes in physical signs at 160 mg, po as single dose; format: organism-based; design: dosed compound name [14C]Mirabegron; details: in vivo
# In short: (§1)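 Safety in the four dosed men was followed throughout admission: 12-lead ECGs, vital signs, hematology, biochemistry, urinalysis, and physical examinations after a single oral 160 mg [14C]mirabegron solution.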
# [2] = Drug recovery in healthy human expired air at 160 mg, po as single dose measured up to 96 hrs; format: ADME, organism-based; design: dosed compound name [14C]Mirabegron; details: in vivo
# In short: (§2)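 One oral dose of 160 mg [14C]mirabegron (1.85 MBq) given as a solution to four healthy men. Urine and feces were collected to 408 h; feces were homogenized and combusted. Expired air was trapped in hyamine hydroxide at set times to 96 h. All samples were counted by liquid scintillation. Cumulative excretion is given as % of administered radioactivity, mean ± S.D., n=4.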
# [3] = system: Plasma; assay: AUC (infinity) as total radioactivity in healthy human plasma at 160 mg, po as single dose; format: ADME, organism-based; design: dose 160 mg, route oral, time infinity, dosed compound name [14C]Mirabegron; details: in vivo
# In short: (§3)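 Four healthy men fasted overnight, then took one oral dose of 160 mg mirabegron containing 1.85 MBq [14C]mirabegron, dissolved in 20 mM sodium citrate pH 4.5. Blood was drawn into lithium heparin tubes from 0 to 168 h. Total radioactivity in whole blood and plasma was counted by liquid scintillation. Unchanged drug in plasma was measured by validated LC-MS/MS (1–500 ng/ml). Parameters were derived noncompartmentally; values are mean ± S.D., n=4.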
# [4] = system: Blood; assay: AUC (infinity) as total radioactivity in healthy human whole blood at 160 mg, po as single dose; format: ADME, organism-based; design: dose 160 mg, time infinity, route oral, dosed compound name [14C]Mirabegron; details: in vivo; in short: as §3
# [5] = system: Blood; assay: Tmax as total radioactivity in healthy human whole blood at 160 mg, po as single dose; format: ADME, organism-based; design: dosed compound name [14C]Mirabegron; details: in vivo; in short: as §3
# [6] = Drug recovery in healthy human urine at 160 mg, po as single dose measured up to 96 hrs; format: ADME, organism-based; design: dosed compound name [14C]Mirabegron; details: in vivo; in short: as §2
# [7] = system: Plasma; assay: Cmax as total radioactivity in healthy human plasma at 160 mg, po as single dose; format: ADME, organism-based; design: dose 160 mg, route oral, dosed compound name [14C]Mirabegron; details: in vivo; in short: as §3
# [8] = system: Homo sapiens; assay: Total drug recovery in healthy human at 160 mg, po as single dose measured up to 408 hrs; format: ADME, organism-based; design: dosed compound name [14C]Mirabegron; details: in vivo; in short: as §2
# [9] = Drug recovery in healthy human feces at 160 mg, po as single dose measured up to 96 hrs; format: ADME, organism-based; design: dosed compound name [14C]Mirabegron; details: in vivo; in short: as §2
# [10] = Drug recovery in healthy human urine at 160 mg, po as single dose measured up to 408 hrs; format: ADME, organism-based; design: dosed compound name [14C]Mirabegron; in short: as §2
# [11] = system: Homo sapiens; assay: Toxicity in healthy human assessed as ECG parameter at 160 mg, po as single dose; format: organism-based; design: dosed compound name [14C]Mirabegron; details: in vivo; in short: as §1
# [12] = system: Homo sapiens; assay: Toxicity in healthy human assessed as vital signs at 160 mg, po as single dose; format: organism-based; design: dosed compound name [14C]Mirabegron; details: in vivo; in short: as §1
# [13] = Drug recovery in healthy human plasma at 160 mg, po as single dose measured at 12 hrs; details: in vivo
# [14] = system: Plasma; assay: Terminal elimination phase half life as total radioactivity in healthy human plasma at 160 mg, po as single dose; format: ADME, organism-based; design: dosed compound name [14C]Mirabegron; details: in vivo; in short: as §3
# [15] = system: Plasma; assay: Tmax as total radioactivity in healthy human plasma at 160 mg, po as single dose; format: ADME, organism-based; design: dosed compound name [14C]Mirabegron; details: in vivo; in short: as §3
# [16] = system: Homo sapiens; assay: Toxicity in healthy human assessed as changes in clinical lab values at 160 mg, po as single dose; format: organism-based; design: dosed compound name [14C]Mirabegron; details: in vivo; in short: as §1
# [17] = Drug recovery in healthy human feces at 160 mg, po as single dose measured up to 408 hrs; format: ADME, organism-based; design: dosed compound name [14C]Mirabegron; details: in vivo; in short: as §2
# [18] = Terminal elimination phase half life as total radioactivity in healthy human urine at 160 mg, po as single dose; format: ADME, organism-based; design: dosed compound name [14C]Mirabegron; details: in vivo
# In short: (§4)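 Same single oral 160 mg [14C]mirabegron solution in four fasted healthy men. Urine was collected over 0–6, 6–12 and 12–24 h, then in 24-h intervals to 408 h. Radioactivity was measured by scintillation counting. Unchanged drug was measured by LC-MS/MS (2–1000 ng/ml). Half-life came from log-linear regression of the terminal phase, and renal clearance was also calculated.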
# [19] = system: Blood; assay: Cmax as total radioactivity in healthy human whole blood at 160 mg, po as single dose; format: ADME, organism-based; design: dose 160 mg, route oral, dosed compound name [14C]Mirabegron; details: in vivo; in short: as §3
# [20] = system: Blood; assay: Terminal elimination phase half life as total radioactivity in healthy human whole blood at 160 mg, po as single dose; format: ADME, organism-based; design: dosed compound name [14C]Mirabegron; details: in vivo; in short: as §3
# [21] = system: Plasma; assay: Drug recovery in healthy human plasma treated with [14C]mirabegron at 160 mg, po as single dose measured at 2 hrs; format: ADME, organism-based; design: dosed compound name [14C]Mirabegron; details: in vivo
# In short: (§5)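 Plasma taken at 2, 4, 8 and 12 h from the four subjects was pooled at each time point, with dichlorvos added. Pools underwent solid-phase extraction, then HPLC with fractions counted by low-level liquid scintillation. Each peak is expressed as % of the radioactivity injected onto HPLC.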
# [22] = system: Plasma; assay: Drug recovery in healthy human plasma treated with [14C]mirabegron at 160 mg, po as single dose measured at 8 hrs; format: ADME, organism-based; design: dosed compound name [14C]Mirabegron; details: in vivo; in short: as §5
# [23] = Drug recovery in healthy human urine treated with [14C]mirabegron at 160 mg, po as single dose measured up to 48 hrs; format: ADME, organism-based; design: dosed compound name [14C]Mirabegron; details: in vivo
# In short: (§6)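 Urine was collected at 0–6, 6–12, 12–24 and 24–48 h after a single oral 160 mg [14C]mirabegron dose in four men, with dichlorvos added. Samples underwent solid-phase extraction and radio-HPLC (C18, 40°C), with eluate fractions counted by scintillation. Each peak, as a percentage of eluted radioactivity, was converted to % of dose without recovery correction; mean ± S.D.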
# [24] = system: Plasma; assay: Drug recovery in healthy human plasma treated with [14C]mirabegron at 160 mg, po as single dose measured at 4 hrs; format: ADME, organism-based; design: dosed compound name [14C]Mirabegron; details: in vivo; in short: as §5
# [25] = system: Plasma; assay: Drug recovery in healthy human plasma treated with [14C]mirabegron at 160 mg, po as single dose measured at 12 hrs; format: ADME, organism-based; design: dosed compound name [14C]Mirabegron; details: in vivo; in short: as §5
# [26] = Apparent oral clearance in healthy human plasma at 160 mg, po as single dose; format: ADME, organism-based; design: dosed compound name [14C]Mirabegron; in short: as §3
# [27] = Apparent volume of distribution during terminal phase in healthy human plasma at 160 mg, po as single dose; format: ADME, organism-based; design: dosed compound name [14C]Mirabegron; details: read-out: Vz/F; in short: as §3
# [28] = Tmax in healthy human plasma at 160 mg, po as single dose; format: ADME, organism-based; design: dosed compound name [14C]Mirabegron; in short: as §3
# [29] = Cmax in healthy human plasma at 160 mg, po as single dose; format: ADME, organism-based; design: dose 160 mg, route oral, dosed compound name [14C]Mirabegron; in short: as §3
# [30] = Absolute oral bioavailability in dog at 0.5 mg/kg; format: ADME, organism-based, Canis lupus familiaris; design: dosed compound name [14C]Mirabegron; details: in vivo
# [31] = Absolute oral bioavailability in dog at 1 mg/kg; format: ADME, organism-based, Canis lupus familiaris; design: dosed compound name [14C]Mirabegron; details: in vivo
# [32] = Absolute oral bioavailability in dog at 0.25 mg/kg; format: ADME, organism-based, Canis lupus familiaris; design: dosed compound name [14C]Mirabegron; details: in vivo
# [33] = system: Plasma; assay: Drug recovery in healthy human plasma at 160 mg, po as single dose measured at 4 hrs; format: ADME, organism-based; design: dosed compound name [14C]Mirabegron; details: in vivo; in short: as §5
# [34] = Terminal elimination phase half life in healthy human plasma at 160 mg, po as single dose; format: ADME, organism-based; design: dosed compound name [14C]Mirabegron; details: read-out: beta t1/2 (converted); in short: as §3
# [35] = system: Plasma; assay: Drug recovery in healthy human plasma at 160 mg, po as single dose measured at 2 hrs; format: ADME, organism-based; design: dosed compound name [14C]Mirabegron; details: in vivo; in short: as §5
# [36] = Absolute oral bioavailability in rat at 30 mg/kg; format: ADME, organism-based; design: dosed compound name [14C]Mirabegron; details: in vivo
# [37] = Absolute oral bioavailability in rat at 10 mg/kg; format: ADME, organism-based; design: dosed compound name [14C]Mirabegron; details: in vivo
# [38] = system: Plasma; assay: Drug recovery in healthy human plasma at 160 mg, po as single dose measured at 12 hrs; format: ADME, organism-based; design: dosed compound name [14C]Mirabegron; details: in vivo; in short: as §5
# [39] = Renal clearance in healthy human plasma at 160 mg, po as single dose; format: ADME, organism-based, Kidney; design: dosed compound name [14C]Mirabegron; in short: as §4
# [40] = Absolute oral bioavailability in rat at 3 mg/kg; format: ADME, organism-based; design: dosed compound name [14C]Mirabegron; details: in vivo
# [41] = AUC (infinity) in healthy human plasma at 160 mg, po as single dose; format: ADME, organism-based; design: dose 160 mg, route oral, time infinity, dosed compound name [14C]Mirabegron; in short: as §3
# [42] = Drug recovery in healthy human urine at 160 mg, po as single dose measured up to 48 hrs; format: ADME, organism-based; design: dosed compound name [14C]Mirabegron; details: read-out: Compound recovery; in short: as §6
# [43] = Terminal elimination phase half life in healthy human urine at 160 mg, po as single dose; format: ADME, organism-based; design: dosed compound name [14C]Mirabegron; details: read-out: beta t1/2 (converted); in short: as §4
# [44] = system: Plasma; assay: Drug recovery in healthy human plasma at 160 mg, po as single dose measured at 8 hrs; format: ADME, organism-based; design: dosed compound name [14C]Mirabegron; details: in vivo; in short: as §5
smiles,measurement,setting,value
Nc1nc(CC(=O)N[14c]2[14cH][14cH][14c](CCNC[C@H](O)c3ccccc3)[14cH][14cH]2)cs1,Activity,[1],Non-toxic
same,Radiolabel recovery,[2],Below limit of detection
same,AUC,[3],10443 ng·h/mL
same,AUC,[4],13896 ng·h/mL
same,Tmax,[5],2.13 h
same,Radiolabel recovery,[6],48.7%
same,Cmax,[7],879 ng/mL
same,Radiolabel recovery,[8],89.2%
same,Radiolabel recovery,[9],29.3%
same,Radiolabel recovery,[10]; in vivo,55%
same,Activity,[11],Non-toxic
same,Activity,[12],Non-toxic
same,Radiolabel recovery,[13],metabolite_not_detected
same,beta t1/2,[14],28.2 h
same,Tmax,[15],2.25 h
same,Activity,[16],Non-toxic
same,Radiolabel recovery,[17],34.2%
same,beta t1/2,[18],84.5 h
same,Cmax,[19],777 ng/mL
same,beta t1/2,[20],30.5 h
Nc1nc(CC(=O)Nc2ccc(CC(=O)O)cc2)cs1.O=C(O)C(F)(F)F,Compound recovery,[21],2.2%
same,Compound recovery,[22],Below limit of detection
same,Compound recovery,[23],1.3%
same,Compound recovery,[24],1.4%
same,Compound recovery,[25],Below limit of detection
CC(=O)Nc1ccc(CC(=O)O)cc1 [ACTARIT],Compound recovery,[21],Below limit of detection
same,Compound recovery,[22],Below limit of detection
same,Compound recovery,[23],0.6%
same,Compound recovery,[24],Below limit of detection
same,Compound recovery,[25],Below limit of detection
Nc1nc(CC(=O)Nc2ccc(CCNC[C@H](O)c3ccccc3)cc2)cs1 [MIRABEGRON],CL/F,[26],1180 mL/min
same,Vd/F,[27],4820 L
same,Tmax,[28],1 h
same,Cmax,[29],371 ng/mL
same,bioavailability,[30],64.6%
same,bioavailability,[31],77.1%
same,bioavailability,[32],41.8%
same,Compound recovery,[33],30.9%
same,half-life,[34],47.9 h
same,Compound recovery,[35],46.4%
same,dose excreted at 408 h,[10]; read-out: Compound recovery,25%
same,bioavailability,[36],75.7%
same,bioavailability,[37],48.4%
same,Compound recovery,[38],31%
same,CL renal,[39],295 mL/min
same,bioavailability,[40],23%
same,AUC(0-inf),[41],2280 ng·h/mL
same,dose excreted at 48 h,[42],18.4%
same,half-life,[43],72.9 h
same,Compound recovery,[44],28.6%
